≈ marks a conversion by molar mass, not a printed value.
Assays:
MIA PaCa-2 = assay: Cytotoxicity on pancreatic carcinoma (PACA-2) cell line; type: functional; settings: Homo sapiens, read-out: ED50 (the source's name)
Outline: (§1)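 Human solid tumour cell line panel tested at the Purdue Cancer Center with a 7-day MTT viability assay under standard protocols. Cell lines were A-549 lung, MCF-7 breast, HT-29 colon, A-498 kidney, PC-3 prostate and PACA-2 pancreatic. Adriamycin served as positive control.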

A498 = assay: Cytotoxicity on kidney carcinoma (A-498) cell line; type: functional; settings: Homo sapiens, read-out: ED50 (the source's name); outline: as §1
PC-3 = assay: Cytotoxicity on prostate adenocarcinoma (PC-3) cell line; type: functional; settings: Homo sapiens, read-out: ED50 (the source's name); outline: as §1
MCF7 = assay: Cytotoxicity on breast carcinoma (MCF-7) cell line; type: functional; settings: Homo sapiens, read-out: ED50 (the source's name); outline: as §1
HT-29 = assay: Cytotoxicity on adenocarcinoma (HT-29 colon) cell line; type: functional; settings: Homo sapiens, read-out: ED50 (the source's name); outline: as §1
[1] = Lethal concentration against Brine Shrimp; type: organism-based; settings: artemia, in vivo
Outline: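 Brine shrimp lethality test run by a standard protocol on partitioned fractions, pooled chromatographic fractions and isolated compounds. LC50 values were determined and expressed in µg/mL.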

A549 = assay: Cytotoxicity on lung carcinoma (A-549) cell line; type: functional; settings: Homo sapiens, read-out: ED50 (the source's name); outline: as §1

SMILES	EC50 (MIA PaCa-2) [µg/mL]	EC50 (A498) [µg/mL]	EC50 (PC-3) [µg/mL]	EC50 (MCF7) [µg/mL]	EC50 (HT-29) [µg/mL]	LC50 [1] [µg/mL]	EC50 (A549) [µg/mL]
COc1cccc2c1C(=O)c1c(O)c3c(c(O)c1C2=O)C[C@@](O)(C(=O)CO)C[C@@H]3O[C@H]1C[C@H](N)[C@H](O)[C@H](C)O1 [DOXORUBICIN]	1.63 (≈ 3 µM)	1.87 (≈ 3.44 µM)	–	–	–	–	–
C/C=C(/C)C(=O)O[C@@]12C[C@@H](C)[C@]3(O)C4C=C(C)C(=O)[C@@]4(O)CC(COC(C)=O)=C[C@H]3[C@@H]1C2(C)C (some centres undefined)	30.3 (≈ 64.2 µM)	2.18 (≈ 4.61 µM)	27.7 (≈ 58.6 µM)	41.8 (≈ 88.4 µM)	30.8 (≈ 65.1 µM)	191 (≈ 404 µM)	18.9 (≈ 40 µM)
CC1=CC2[C@@]3(O)[C@H](C)C[C@]4(OC(=O)CCCCCCC[C@H]5C[C@@H]5C)[C@H]([C@@H]3C(C)=C(CO)C[C@]2(O)C1=O)C4(C)C (some centres undefined)	1.92 (≈ 3.54 µM)	–	2.44 (≈ 4.5 µM)	–	–	–	2.85 (≈ 5.25 µM)
C/C=C(/C)C(=O)O[C@@]12C[C@@H](C)[C@]3(O)C4C=C(C)C(=O)[C@@]4(O)CC(CO)=C[C@H]3[C@@H]1C2(C)C (some centres undefined)	37.2 (≈ 86.5 µM)	46 (≈ 107 µM)	17.9 (≈ 41.6 µM)	69.9 (≈ 162 µM)	26.5 (≈ 61.6 µM)	115 (≈ 266 µM)	11.6 (≈ 26.9 µM)
C=C(C)[C@]12C[C@@H](C)[C@@]34OC(Cc5ccccc5)(O[C@@H]1C3C=C(CO)C[C@]1(O)C(=O)C(C)=CC41)O2 (some centres undefined)	3.55 (≈ 7.64 µM)	1.97 (≈ 4.24 µM)	4.56 (≈ 9.82 µM)	30.9 (≈ 66.5 µM)	7.41 (≈ 16 µM)	–	5.41 (≈ 11.6 µM)
C=C(C)[C@]12C[C@@H](C)[C@@]34OC(Cc5ccccc5)(O[C@@H]1[C@@H]3C=C(COC(=O)Cc1ccc(O)c(OC)c1)C[C@]1(O)C(=O)C(C)=CC41)O2 (some centres undefined)	2.44 (≈ 3.88 µM)	1.08 (≈ 1.72 µM)	2.9 (≈ 4.61 µM)	4.29 (≈ 6.82 µM)	3 (≈ 4.77 µM)	281 (≈ 447 µM)	1.12 (≈ 1.78 µM)
CC(=O)OCC1=C[C@H]2[C@@H]3C(C)(C)[C@]3(OC(=O)Cc3ccccc3)C[C@@H](C)[C@]2(O)C2C=C(C)C(=O)[C@@]2(O)C1 (some centres undefined)	26.9 (≈ 52.9 µM)	1.59 (≈ 3.13 µM)	35.1 (≈ 69 µM)	41.3 (≈ 81.1 µM)	29.5 (≈ 57.9 µM)	12 (≈ 23.7 µM)	26.1 (≈ 51.2 µM)
